From ChEMBL document CHEMBL1131137, “New platelet fibrinogen receptor glycoprotein IIb-IIIa antagonists: orally active series of N-alkylated amidines with a 6,6-bicyclic template” (J Med Chem, 1998) come the findings set out here.

In general, Inhibition refers to the change of the read-out against control, counted positive when it falls. Higher therefore signals a strong effect. As a reminder, the IC50 is the concentration that inhibits the measured activity by half. Low readings indicate greater potency in that assay, high ones weaker potency in that assay. The inhibition in vivo is the drop in the measured response relative to a control, in per cent. A high value points to a response far below the control.

Converted amounts (≈) assume the structure as drawn.

The nature of data set [1]: Concentration in plasma 1 hr after oral administration. The note with it: read-out: Plasma level. Type of data set: ADME, cell-free. The procedure, abridged:
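Male guinea pigs starved overnight, given prodrug orally at 37 μmol/kg in saline with 0.5% Tween 80. PPP taken 1 h post-dose under pentobarbital. Bioassay: treated PPP diluted with donor PPP, mixed with donor PRP, and aggregation to 5 μM ADP read against a standard curve of PPP spiked with the active acid.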

Data set [2] in a line: Solubility in saline. Type of data set: physicochemical. Particulars: read-out: S. The procedure, abridged: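 Solubility in saline determined by UV spectrophotometry.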
For data set [3], the system named is Cavia porcellus. Kind of data set: Inhibition of ex vivo platelet aggregation induced by 5 uM Adenosine diphosphate (ADP) 1 hour after oral administration. The format is functional. The procedure, abridged: (§1)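 Fasted male guinea pigs dosed orally at 37 μmol/kg in saline with 0.5% Tween 80, then anesthetized with pentobarbital at 1 h and bled. PRP adjusted to 3.0 × 10⁸/mL, preincubated 2 min, and aggregated with ADP (final 5 μM). Inhibition relative to three vehicle-treated controls per experiment; mean of three animals.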

In data set [4] the target is Integrin alpha-IIb/beta-3 (Homo sapiens, UniProt P05106+P08514). Description: Inhibition of Fibrinogen binding to Immobilized Human Fibrinogen Receptor. The format is protein-complex assay. The procedure, abridged: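 Human platelet GPIIb-IIIa purified (ConA-, heparin-Sepharose, Sephacryl S-300) and coated at 1.5 μg/mL in TBS with 0.0005% Triton, 24 h at 4 °C, then blocked with 3.5% BSA. Compound plus biotinylated fibrinogen (2 μg/mL before 1:1 mixing) incubated 24 h at room temperature. Detection by peroxidase-streptavidin and o-phenylenediamine, A490.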
Integrin alpha-IIb/beta-3, sequence (P05106 27-788 limits assumed): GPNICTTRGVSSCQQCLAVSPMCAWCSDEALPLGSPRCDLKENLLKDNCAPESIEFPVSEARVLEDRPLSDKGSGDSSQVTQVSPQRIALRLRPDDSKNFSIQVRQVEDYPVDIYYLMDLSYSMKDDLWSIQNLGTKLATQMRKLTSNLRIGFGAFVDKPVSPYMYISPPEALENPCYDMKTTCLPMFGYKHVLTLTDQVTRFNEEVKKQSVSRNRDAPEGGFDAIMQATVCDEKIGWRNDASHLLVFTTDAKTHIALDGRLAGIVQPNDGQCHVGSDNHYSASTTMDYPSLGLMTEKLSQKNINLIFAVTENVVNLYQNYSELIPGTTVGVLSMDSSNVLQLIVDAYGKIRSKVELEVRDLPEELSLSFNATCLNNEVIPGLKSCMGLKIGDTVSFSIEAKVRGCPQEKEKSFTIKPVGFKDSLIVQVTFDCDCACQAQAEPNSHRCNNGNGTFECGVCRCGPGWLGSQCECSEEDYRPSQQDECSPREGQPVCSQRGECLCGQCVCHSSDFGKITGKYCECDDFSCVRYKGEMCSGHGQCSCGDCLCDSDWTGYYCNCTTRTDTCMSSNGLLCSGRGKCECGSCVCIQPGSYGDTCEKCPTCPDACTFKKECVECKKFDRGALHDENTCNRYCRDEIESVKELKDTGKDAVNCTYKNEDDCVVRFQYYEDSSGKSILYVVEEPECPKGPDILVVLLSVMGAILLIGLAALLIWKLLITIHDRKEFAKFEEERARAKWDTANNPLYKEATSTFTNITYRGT
Integrin alpha-IIb/beta-3, sequence (P08514 32-887 limits assumed): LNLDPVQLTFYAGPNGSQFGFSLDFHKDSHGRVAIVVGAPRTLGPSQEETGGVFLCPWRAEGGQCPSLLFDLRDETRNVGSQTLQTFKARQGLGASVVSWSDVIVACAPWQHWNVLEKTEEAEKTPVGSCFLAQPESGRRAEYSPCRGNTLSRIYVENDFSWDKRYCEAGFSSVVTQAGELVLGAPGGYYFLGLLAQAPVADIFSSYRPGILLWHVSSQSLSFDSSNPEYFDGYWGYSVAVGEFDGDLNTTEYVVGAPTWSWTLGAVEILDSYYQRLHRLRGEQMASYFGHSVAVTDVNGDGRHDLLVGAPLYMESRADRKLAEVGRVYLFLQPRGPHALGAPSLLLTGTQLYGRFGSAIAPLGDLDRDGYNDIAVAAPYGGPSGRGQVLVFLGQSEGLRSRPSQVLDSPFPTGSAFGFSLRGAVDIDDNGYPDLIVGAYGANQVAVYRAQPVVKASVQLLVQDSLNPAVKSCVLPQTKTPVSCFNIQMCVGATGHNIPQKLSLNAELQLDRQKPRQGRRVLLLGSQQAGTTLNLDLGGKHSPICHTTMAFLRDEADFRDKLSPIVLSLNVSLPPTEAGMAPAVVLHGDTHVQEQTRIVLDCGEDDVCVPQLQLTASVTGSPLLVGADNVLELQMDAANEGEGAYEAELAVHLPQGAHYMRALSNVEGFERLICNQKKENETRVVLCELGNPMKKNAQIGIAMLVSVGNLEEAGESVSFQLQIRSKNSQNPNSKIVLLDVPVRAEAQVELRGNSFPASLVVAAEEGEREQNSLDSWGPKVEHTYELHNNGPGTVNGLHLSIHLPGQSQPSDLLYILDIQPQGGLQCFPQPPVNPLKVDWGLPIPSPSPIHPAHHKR
Integrin alpha-IIb/beta-3, sequence (P08514 891-1039 limits assumed): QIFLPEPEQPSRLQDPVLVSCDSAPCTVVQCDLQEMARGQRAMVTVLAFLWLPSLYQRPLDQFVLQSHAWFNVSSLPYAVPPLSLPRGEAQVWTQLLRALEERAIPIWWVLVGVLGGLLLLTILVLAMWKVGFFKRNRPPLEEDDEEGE

For data set [5], the species on record is Cavia porcellus. Description: In vitro inhibition of guinea pig Platelet-rich plasma (PRP) aggregation induced by 5 uM ADP. Type of data set: functional.
The species entered for a further data set is Homo sapiens. Kind of data set: In vitro inhibition of human Platelet-rich plasma (PRP) aggregation induced by 5 uM ADP. Type of data set: functional. The procedure, abridged:
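PRP prepared by 120g 15-min spin of citrated venous blood (3.8% citrate, 1:9) from anesthetized male guinea pigs or male human volunteers, adjusted to 2.5–3.0 × 10⁸ platelets/mL with PPP. PRP warmed 2 min at 37 °C, compound or vehicle added, then 2 min later ADP (final 5 μM). Maximum aggregation compared with control; IC50 estimated.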

For data set [6], the system named is Cavia porcellus. Kind of data set: Inhibition of ex vivo platelet aggregation induced by 5 uM Adenosine diphosphate (ADP) 1 hour after oral administration at the dose of 37umol/kg. The format is functional. The procedure, abridged:
as §1

For `C#CCNC(=N)c1ccc(C(=O)Nc2ccc3c(c2)CC(CC(=O)OCC)CO3)cc1` (stereo not drawn), the concentration at 1 h in data set [1] came to 3800 nM. Also, in data set [2], the solubility was 106000 µg/mL (≈ 253000 µM). In the data set on Cavia porcellus [3], this compound gave an Inhibition of 99%.

In the case of `C=CCNC(=N)c1ccc(C(=O)Nc2ccc3c(c2)CC(CC(=O)OCC)CC3)cc1` (stereo not drawn), in data set [1], the concentration at 1 h amounted to 380 nM. This compound had an Inhibition with Cavia porcellus [3] of 21%.

Consider `NC(=NCc1ccco1)c1ccc(C(=O)Nc2ccc3c(c2)CC(CC(=O)O)CC3)cc1` (stereo not drawn), for which the IC50 in data set [4] is 0.2 nM; in the data set listed under Cavia porcellus [5] it was 0.62 µM.

In the case of `N=C(N)c1ccc(C(=O)Nc2ccc3c(c2)CC(CC(=O)O)CO3)cc1` (stereo not drawn), the IC50 in data set [4] was 0.073 nM; in the data set listed under Homo sapiens it was 0.049 µM.

`N=C(N)c1ccc(/C=C/c2ccc3c(c2)CC(CC(=O)O)CC3)cc1` (stereo not drawn) had an IC50 in the data set filed under Cavia porcellus [5] of 5 µM.

Regarding `N=C(c1ccc(C(=O)Nc2ccc3c(c2)CC(CC(=O)O)CO3)cc1)N1CCOCC1` (stereo not drawn), the IC50 in data set [4] was found to be 0.098 nM; in the data set filed under Cavia porcellus [5] it was 0.23 µM; in the data set filed under Homo sapiens, 0.066 µM.

Take `CCC/N=C(\N)c1ccc(C(=O)Nc2ccc3c(c2)CC(CC(=O)OCC)CC3)cc1` (stereo not drawn): the concentration at 1 h in data set [1] was less than 180 nM. Besides, the Inhibition in the data set on Cavia porcellus [3] is given as 3%.

On to `CCCNC(=N)c1ccc(C(=O)Nc2ccc3c(c2)CC(CC(=O)O)CC3)cc1` (stereo not drawn), for which the IC50 in data set [4] worked out at 0.13 nM; in the data set filed under Cavia porcellus [5] it was 0.17 µM; in the data set listed under Homo sapiens it was 0.068 µM.

Take `C#CCNC(=N)c1ccc(C(=O)Nc2ccc3c(c2)CC(CC(=O)O)CO3)cc1` (stereo not drawn): the IC50 in data set [4] worked out at 0.13 nM; in the data set filed under Cavia porcellus [5], 0.35 µM; in the data set listed under Homo sapiens, 0.078 µM.

As for `CCOC(=O)CC1COc2ccc(NC(=O)c3ccc(C(=N)N4CCOCC4)cc3)cc2C1` (stereo not drawn), the concentration at 1 h in data set [1] was determined as 8400 nM. In data set [2], the solubility is more than 200000 µg/mL. In addition, in the data set with Cavia porcellus [3], the Inhibition was found to be 99%.

Regarding `N=C(c1ccc(C(=O)Nc2ccc3c(c2)CC(CC(=O)O)CC3)cc1)N1CCOCC1` (stereo not drawn), the IC50 in data set [4] came out at 0.15 nM; in the data set listed under Cavia porcellus [5], 0.19 µM; in the data set listed under Homo sapiens, 0.08 µM.

`C#CC/N=C(\N)c1ccc(C(=O)Nc2ccc3c(c2)CC(CC(=O)O)CC3)cc1` (stereo not drawn): the results for the IC50 (in data set [4]; in the data set filed under Cavia porcellus [5]; in the data set filed under Homo sapiens) were 0.16 nM, 0.3 µM and 0.1 µM, respectively.

The compound `N=C(N)c1ccc(COc2ccc3ccc(CC(=O)O)cc3c2)cc1` registered a half-inhibitory concentration (IC50) in the data set listed under Cavia porcellus [5] of more than 1000 µM.

As to `C#CCNC(=N)c1ccc(C(=O)Nc2ccc3c(c2)CC(CC(=O)OCC)CC3)cc1` (stereo not drawn), the concentration at 1 h in data set [1] amounted to 1000 nM. The solubility in data set [2] came out at 1500 µg/mL (≈ 3590 µM). Moreover, the Inhibition with Cavia porcellus [3] is given as 99%.

In the case of `N=C(N)c1ccc(C(=O)Nc2ccc3c(c2)CN(CC(=O)O)CC3)cc1`, the concentration for half-maximal inhibition (IC50) in the data set filed under Cavia porcellus [5] is 6.6 µM; in the data set listed under Homo sapiens, 0.29 µM.

In the data set listed under Homo sapiens, `N=C(N)c1ccc(COc2ccc3c(c2)CC(CC(=O)O)CC3)cc1` (stereo not drawn) had an IC50 of 1.5 µM.

Regarding `C=CCNC(=N)c1ccc(C(=O)Nc2ccc3c(c2)CC(CC(=O)O)CC3)cc1` (stereo not drawn), the IC50 in data set [4] came out at 0.26 nM; in the data set filed under Cavia porcellus [5], 0.49 µM.

For the compound `N=C(N)c1ccc(C(=O)Nc2ccc3c(c2)CC(CC(=O)O)CC3)cc1` (stereo not drawn), the IC50 was found to be 0.12 nM in data set [4], 0.37 µM in the data set filed under Cavia porcellus [5] and 0.057 µM in the data set listed under Homo sapiens. In addition, the inhibition in vivo at 37 µmol/kg with Cavia porcellus [6] was determined as 8%.

As for `CCOC(=O)CC1CCc2ccc(NC(=O)c3ccc(C(=N)N)cc3)cc2C1` (stereo not drawn), in data set [2], the solubility was determined as 260 µg/mL (≈ 685 µM). The compound further registered an inhibition in vivo at 37 µmol/kg in the data set on Cavia porcellus [6] of 41%.

On to `CCOC(=O)CC1CCc2ccc(NC(=O)c3ccc(C(=N)NCc4ccco4)cc3)cc2C1` (stereo not drawn), for which, in data set [1], the concentration at 1 h was found to be 850 nM. Also, the solubility in data set [2] turned out to be 1060 µg/mL (≈ 2310 µM). The Inhibition in the data set with Cavia porcellus [3] came to 91%.

On to `N=C(c1ccc(C(=O)Nc2ccc3c(c2)C[C@@H](CC(=O)O)CO3)cc1)N1CCOCC1`, for which the half-maximal inhibitory concentration (IC50) worked out at 0.12 nM in data set [4], 0.11 µM in the data set filed under Cavia porcellus [5] and 0.035 µM in the data set listed under Homo sapiens.

In the case of `N=C(N)c1ccc(CCc2ccc3c(c2)CC(CC(=O)O)CC3)cc1` (stereo not drawn), in the data set filed under Homo sapiens, inhibition was half-maximal at 0.37 µM (IC50).

With `N=C(c1ccc(C(=O)Nc2ccc3c(c2)C[C@H](CC(=O)O)CO3)cc1)N1CCOCC1`, the half-inhibitory concentration (IC50) in data set [4] is 2.6 nM; in the data set filed under Homo sapiens, 0.36 µM.

Take `CN(C(=O)c1ccc(C(=N)N)cc1)c1ccc2c(c1)CC(CC(=O)O)CC2` (stereo not drawn): the IC50 in the data set filed under Cavia porcellus [5] came to 1.8 µM; in the data set listed under Homo sapiens, 0.2 µM.

On to `CCOC(=O)CC1COc2ccc(NC(=O)c3ccc(C(=N)N)cc3)cc2C1` (stereo not drawn), for which, in data set [2], the solubility is 410 µg/mL (≈ 1070 µM). This compound also showed an inhibition in vivo at 37 µmol/kg in the data set on Cavia porcellus [6] of 40%.

As to `CCOC(=O)CC1CCc2ccc(NC(=O)c3ccc(C(=N)N4CCOCC4)cc3)cc2C1` (stereo not drawn), in data set [1], the concentration at 1 h amounted to 7300 nM. In data set [2], the solubility is more than 200000 µg/mL. In the data set with Cavia porcellus [3], this compound displayed an Inhibition of 98%.

With `N=C(N)c1ccc(NC(=O)c2ccc3c(c2)CC(CC(=O)O)CC3)cc1` (stereo not drawn), the IC50 in the data set listed under Cavia porcellus [5] is 0.23 µM; in the data set filed under Homo sapiens it was 0.046 µM.
